ChEMBL document CHEMBL1139486, “Novel benzopyridothiadiazepines as potential active antitumor agents” (J Med Chem, 2005)

Tests used:
L1210 [1] = assay: Antiproliferative activity against mouse L1210 cells after 48 hrs relative control; type: functional, cell-based; settings: L1210, 48 h
In short: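 L1210 cells grown in RPMI 1640 with 10% fetal calf serum, 2 mM L-glutamine, penicillin/streptomycin and 10 mM HEPES (pH 7.4). Cells were exposed 48 h to graded drug concentrations, then MTT was added for 4 h at 37 °C. Formazan was dissolved in DMSO and OD read at 540 nm. IC50 came from linear regression on the linear part of the dose-response curve, in triplicate.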

L1210 [2] = assay: Cell cycle perturbations in mouse L1210 cells assessed as accumulation in G1 phase after 21 hrs at 5 uM relative to control; type: functional
In short: (§1)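 L1210 cells in RPMI 1640 with 10% fetal calf serum, 2 mM L-glutamine, antibiotics and 10 mM HEPES (pH 7.4) were exposed for 21 h (two doubling times). They were fixed in 70% ethanol and stained 30 min at 20 °C in D-PBS with […] RNAse and […] propidium iodide. 10⁴ cells per sample were analysed by flow cytometry for % G1, S, G2+M and 8N.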

L1210 [3] = assay: Cell cycle perturbations in mouse L1210 cells assessed as accumulation in S phase after 21 hrs at 5 uM relative to control; type: functional; in short: as §1
L1210 [4] = assay: Cell cycle perturbations in mouse L1210 cells assessed as accumulation in G2+M phase after 21 hrs at 5 uM relative to control; type: functional; in short: as §1
L1210 [5] = assay: Cell cycle perturbations in mouse L1210 cells assessed as accumulation in 8N phase after 21 hrs at 5 uM relative to control; type: functional; in short: as §1
L1210 [6] = assay: Cell cycle perturbations in mouse L1210 cells assessed as accumulation in G1 phase after 21 hrs at 0.5 uM relative to control; type: functional
L1210 [7] = assay: Cell cycle perturbations in mouse L1210 cells assessed as accumulation in S phase after 21 hrs at 0.5 uM relative to control; type: functional
L1210 [8] = assay: Cell cycle perturbations in mouse L1210 cells assessed as accumulation in G2+M phase after 21 hrs at 0.5 uM relative to control; type: functional
L1210 [9] = assay: Cell cycle perturbations in mouse L1210 cells assessed as accumulation in 8N phase after 21 hrs at 0.5 uM relative to control; type: functional

IC50 (L1210 [1])	SMILES	other results
5.4 µM	COc1ccc(CN2C=CC=C3C2=Nc2cc(Cl)ccc2N(C)S3(=O)=O)cc1	–
> 10 µM	COc1ccc(CN2C=CC=C3C2=Nc2cc(OC)ccc2N(C)S3(=O)=O)cc1	–
1.5 µM	COc1ccc(CCN2C=CC=C3C2=Nc2cc(OC)ccc2N(C)S3(=O)=O)cc1	Activity (L1210 [2]): 5%; Activity (L1210 [3]): 7%; Activity (L1210 [4]): 17%; Activity (L1210 [5]): 71%
> 50 µM	COc1ccc(CCCN2C=CC=C3C2=Nc2cc(OC)ccc2S(=O)(=O)N3C)cc1	–
> 10 µM	COc1ccc(CN2C=CC=C3C2=Nc2ccccc2N(C)S3(=O)=O)cc1	–
> 50 µM	COc1ccc(CN2C=CC=C3C2=Nc2cc(OC)ccc2S(=O)(=O)N3C)cc1	–
0.23 µM	COc1ccc(CCN2C=CC=C3C2=Nc2ccc(Cl)cc2N(C)S3(=O)=O)cc1	Activity (L1210 [6]): 3%; Activity (L1210 [7]): 6%; Activity (L1210 [8]): 21%; Activity (L1210 [9]): 70%
> 10 µM	COc1ccc(CCN2C=CC=C3C2=Nc2cc(C(F)(F)F)ccc2S(=O)(=O)N3C)cc1	–
> 10 µM	COc1ccc(CCCN2C=CC=C3C2=Nc2cc(C)ccc2S(=O)(=O)N3C)cc1	–
8.3 µM	COc1ccc(CCCN2C=CC=C3C2=Nc2ccccc2N(C)S3(=O)=O)cc1	–
9.2 µM	COc1ccc(CN2C=CC=C3C2=Nc2cc(C)ccc2N(C)S3(=O)=O)cc1	–
4.1 µM	COc1ccc(CN2C=CC=C3C2=Nc2ccc(Cl)cc2N(C)S3(=O)=O)cc1	–

Further lines, the compound ahead of its results:

SMILES	IC50 (L1210 [1])	other results
COc1ccc(CN2C=CC=C3C2=Nc2cc(Cl)ccc2S(=O)(=O)N3C)cc1	1.5 µM	–
COc1ccc(CCN2c3cc(Cl)ccc3S(=O)(=O)N(C)c3cccnc32)cc1	> 10 µM	–
COc1ccc(CCN2c3ccccc3N(C)S(=O)(=O)c3cccnc32)cc1	> 10 µM	–
COc1ccc(CCCN2C=CC=C3C2=Nc2ccccc2S(=O)(=O)N3C)cc1	> 10 µM	–
COc1ccc(CN2c3cc(Cl)ccc3N(C)S(=O)(=O)c3cccnc32)cc1	8.7 µM	–
COc1ccc(CN2C=CC=C3C2=Nc2ccc(Cl)cc2S(=O)(=O)N3C)cc1	> 10 µM	–
COc1ccc(CN2c3cc(OC)ccc3N(C)S(=O)(=O)c3cccnc32)cc1	8.3 µM	–
CN(C)CCOc1ccc(CCN2C=CC=C3C2=Nc2ccccc2S(=O)(=O)N3C)cc1	> 10 µM	–
COc1ccc(CN2c3ccccc3S(=O)(=O)N(C)c3cccnc32)cc1	> 10 µM	–
COc1cc(CN2c3ccccc3S(=O)(=O)N(C)c3cccnc32)cc(OC)c1OC	> 10 µM	–
CN1C2=CC=CN(CCc3ccc(O)cc3)C2=Nc2ccccc2S1(=O)=O	> 10 µM	–
COc1ccc(CN2c3ccccc3N(Cc3ccc(OC)cc3)S(=O)(=O)c3cccnc32)cc1	> 100 µM	–
COc1ccc(CN2c3cc(C)ccc3S(=O)(=O)N(C)c3cccnc32)cc1	> 10 µM	–
COc1ccc(CCN2c3cc(C)ccc3N(C)S(=O)(=O)c3cccnc32)cc1	> 10 µM	–
COc1cc(CN2C=CC=C3C2=Nc2ccccc2S(=O)(=O)N3C)cc(OC)c1OC	> 10 µM	–
COc1ccc(CN2C=CC=C3C2=Nc2cc(C)ccc2S(=O)(=O)N3C)cc1	9 µM	–
COc1ccc(CCN2c3ccc(Cl)cc3N(C)S(=O)(=O)c3cccnc32)cc1	> 10 µM	–
